# ChEMBL document CHEMBL1287726, “Bisaryldiketene derivatives: A new class of selective ligands for c-myc G-quadruplex DNA” (Bioorg Med Chem, 2010)
# Values joined by “and” are separate entries in the source; they are usually repeats but may differ in a detail not shown here. Equal values may be shown once. Active and inactive are the calls of the source. The rule behind the calls is not given here.
# Columns and labels:
# [1] = tested on: Nucleic Acid; test: Binding affinity to F-c-kit1-T G-quadruplex DNA assessed as change in melting temperature at 1 uM by FRET assay (reference value: 54 degC); assay type: nucleic-acid assay
# Procedure, shortened: (§1)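 FRET melting of dual FAM/TAMRA-labelled oligonucleotide (0.2 μM), pre-annealed in K+ buffer (90 °C 5 min, slow cooling, 4 °C overnight), in 10 mM Tris-HCl pH 7.4, 60 mM KCl with ligand at 1 μM. Equilibrated 25 °C 5 min, then heated 1 °C/min to 95 °C; excitation 492 nm, emission 516 nm. ΔTm = Tm(DNA+ligand) − Tm(DNA).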
# [2] = tested on: Nucleic Acid; test: Binding affinity to F-c-kit2-T G-quadruplex DNA assessed as change in melting temperature at 1 uM by FRET assay (reference value: 75 degC); assay type: nucleic-acid assay; procedure, shortened: as §1
# [3] = tested on: Nucleic Acid; test: Binding affinity to F22T G-quadruplex DNA assessed as decrease in melting temperature at 1 uM by FRET assay in presence of duplex DNA competitor ds26; assay type: nucleic-acid assay
# Procedure, shortened: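 Competitive FRET melting: 0.2 μM F22T premixed with excess duplex ds26 (3 μM or 10 μM), ligand at 1 μM, in 10 mM Tris-HCl pH 7.4, 60 mM KCl. Heated 1 °C/min from 25 °C to 95 °C; ex 492/em 516 nm; ΔTm determined.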
# [4] = target: Nucleic Acid; test: Binding affinity to single-strand Pu27 oligonucleotide assessed as formation of G-quadruplex complex after 3 mins by PCR stop assay; assay type: nucleic-acid assay
# Procedure, shortened: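 PCR stop assay: Pu27 with complementary Pu27rev (10 pmol each), 0.16 mM dNTP, 2.5 U Taq polymerase and ligand in 1× PCR buffer. Cycling 94 °C 3 min, then 35 cycles of 94 °C/58 °C/72 °C, 30 s each. Double-stranded product detected by electrophoresis; IC50 is the concentration inhibiting amplification by 50%.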
# [5] = tested on: human telomeric G-quadruplex DNA F21T (human); test: Binding affinity to F21T G-quadruplex DNA assessed as change in melting temperature at 1 uM by FRET assay (reference value: 60 degC)
# [6] = tested on: Nucleic Acid; test: Binding affinity to F10T hairpin duplex DNA assessed as change in melting temperature at 1 uM by FRET assay (reference value: 64 degC)
# [7] = tested on: c-myc G-quadruplex DNA F22T (human); test: Binding affinity to human F22T G-quadruplex DNA assessed as change in melting temperature at 1 uM by FRET assay (reference value: 78 degC)
# [8] = tested on: Nucleic Acid; test: Binding affinity to F22T G-quadruplex DNA assessed as decrease in melting temperature at 1 uM by FRET assay in presence of G-quadruplex DNA competitor HTG21; assay type: nucleic-acid assay
# Procedure, shortened: (§2)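 Competitive FRET melting: 0.2 μM F22T with ligand at 1 μM, without or with 3 μM or 10 μM unlabelled G-quadruplex competitor (c-kit1, c-kit2 or HTG21), in 10 mM Tris-HCl pH 7.4, 60 mM KCl. Heated 1 °C/min from 25 °C to 95 °C; ex 492/em 516 nm; ΔTm determined.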
# [9] = tested on: Nucleic Acid; test: Binding affinity to F22T G-quadruplex DNA assessed as change in melting temperature at 1 uM by FRET assay in presence of G-quadruplex DNA competitor c-kit1; assay type: nucleic-acid assay; procedure, shortened: as §2
# [10] = tested on: Nucleic Acid; test: Binding affinity to F22T G-quadruplex DNA assessed as change in melting temperature at 1 uM by FRET assay in presence of G-quadruplex DNA competitor c-kit2; assay type: nucleic-acid assay; procedure, shortened: as §2
# [11] = tested on: Nucleic Acid; test: Binding affinity to Pu27 G-quadruplex DNA assessed as change in melting temperature by isothermal titration calorimetry; assay type: nucleic-acid assay
# Procedure, shortened: (§3)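 ITC at 25 °C: preannealed G-quadruplex (5 μM) in cell, ligand (400 μM) in syringe, both in 10 mM Tris-HCl pH 7.4, 150 mM KCl, degassed. Thirty 10 μL injections at 4 min intervals. Heats of ligand dilution into buffer subtracted before fitting the integrated thermograms for K, ΔH, ΔS.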
# [12] = tested on: Nucleic Acid; test: Binding affinity to c-kit1 G-quadruplex DNA assessed as change in melting temperature by isothermal titration calorimetry; assay type: nucleic-acid assay; procedure, shortened: as §3
# [13] = tested on: Nucleic Acid; test: Binding affinity to c-kit2 G-quadruplex DNA assessed as change in melting temperature by isothermal titration calorimetry; assay type: nucleic-acid assay; procedure, shortened: as §3
# [14] = tested on: Nucleic Acid; test: Binding affinity to HTG21 G-quadruplex DNA assessed as change in melting temperature by isothermal titration calorimetry; assay type: nucleic-acid assay; procedure, shortened: as §3
# [15] = tested on: Nucleic Acid; test: Selectivity ratio, K for F22T G-quadruplex DNA to K for c-kit1 G-quadruplex DNA; assay type: nucleic-acid assay
# [16] = tested on: Nucleic Acid; test: Selectivity ratio, K for F22T G-quadruplex DNA to K for c-kit2 G-quadruplex DNA; assay type: nucleic-acid assay
# [17] = tested on: Nucleic Acid; test: Selectivity ratio, K for F22T G-quadruplex DNA to K for human F21T G-quadruplex DNA; assay type: nucleic-acid assay
ΔTm [1] [°C],ΔTm [2] [°C],Activity [3],IC50 [4] [µM],ΔTm [5] [°C],ΔTm [6] [°C],ΔTm [7] [°C],Activity [8],Activity [9] [%],Activity [10] [%],K [11],K [12] [×10⁵ /M],K [13] [×10⁵ /M],K [14] [×10⁴ /M],Selectivity ratio [15],Selectivity ratio [16],Selectivity ratio [17],Structure (SMILES)
29,20,inactive,0.9,23,1,17,Active,40,40,8.05 ×10⁶ /M and 4.42 ×10⁴ /M,3.08,1.27,3.61,25,25,200,C[n+]1cccc2cc(/C=C3\CC/C(=C\c4ccc5c(ccc[n+]5C)c4)C3=O)ccc21
24,17,inactive,0.7,17,0,13,–,–,–,–,–,–,–,–,–,–,C[n+]1cccc2cc(/C=C/C(=O)/C=C/c3ccc4c(ccc[n+]4C)c3)ccc21
1,0,inactive,> 20,0,0,2,–,–,–,–,–,–,–,–,–,–,O=C1/C(=C/c2ccc3ncccc3c2)CC/C1=C\c1ccc2ncccc2c1
14,6,inactive,12.6,7,0,7,–,–,–,–,–,–,–,–,–,–,C[n+]1cccc2cc(/C=C3\C[N+](C)(C)C/C(=C\c4ccc5c(ccc[n+]5C)c4)C3=O)ccc21
17,12,inactive,1.1,10,0,9,–,–,–,–,–,–,–,–,–,–,C[n+]1cccc2cc(/C=C3/CCC/C(=C/c4ccc5c(ccc[n+]5C)c4)C3=O)ccc21

# The next lines start with the molecule.
Structure (SMILES),ΔTm [1] [°C],ΔTm [2] [°C],Activity [3],IC50 [4] [µM],ΔTm [5] [°C],ΔTm [6] [°C],ΔTm [7] [°C],Activity [8],Activity [9] [%],Activity [10] [%],K [11],K [12] [×10⁵ /M],K [13] [×10⁵ /M],K [14] [×10⁴ /M],Selectivity ratio [15],Selectivity ratio [16],Selectivity ratio [17]
O=C1/C(=C\c2ccc3ncccc3c2)CCC/C1=C/c1ccc2ncccc2c1,1,0,inactive,> 20,0,0,2,–,–,–,–,–,–,–,–,–,–
O=C(/C=C/c1ccc2ncccc2c1)/C=C/c1ccc2ncccc2c1,10,5,inactive,> 20,3,0,2,–,–,–,–,–,–,–,–,–,–
CN1C/C(=C\c2ccc3ncccc3c2)C(=O)/C(=C/c2ccc3ncccc3c2)C1,1,1,inactive,> 20,4,0,1,–,–,–,–,–,–,–,–,–,–
